ChEMBL document CHEMBL1124624, “Synthesis and biological evaluation of 4,6-diethyl-1,3,4,5-tetrahydropyrano[4,3-b]indole-4-acetic acid, an isomer of etodolac” (J Med Chem, 1989)

Tests used:
[1] = system: Rattus norvegicus; assay: Antiinflammatory activity of the perorally administered compound assessed in adjuvant arthritis assay in rat; type: functional; settings: po
Method in brief: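 Rats given test compound by mouth in the curative (established-disease) adjuvant arthritis/edema model. Inhibition of paw edema was scored, and potency is given as an ED50 in mg/kg.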

[2] = In vitro inhibition of prostaglandin E2 production in cultured chondrocytes; type: functional, cell-based
Method in brief: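 Cultured chondrocytes were exposed to compound at neutral pH over a short incubation period. Prostaglandin E2 production was measured, and inhibitory potency is given as an IC50.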

IC50 [2] [nM]	Structure (SMILES)	ED50 [1] [mg/kg]
300	CCC1(CC(=O)O)SCCc2c1[nH]c1ccccc21 (configuration not stated)	> 25
	CCc1cccc2c3c([nH]c12)C(CC)(CC(=O)O)CCCC3 (configuration not stated)	> 50
100	CCC1(CC(=O)O)OCCc2c1[nH]c1ccccc21 (configuration not stated)	6.8
20	CCc1cccc2c3c([nH]c12)C(CC)(CC(=O)O)CCC3 (configuration not stated)	1.9
50	CCc1cccc2c3c([nH]c12)C(CC)(CC(=O)O)COC3 (configuration not stated)	3
	CCc1cccc2c3c([nH]c12)C(CC)(CC(=O)O)CC3 (configuration not stated)	6.2
23	CCc1cccc2c3c([nH]c12)C(CC)(CC(=O)O)OCC3 (configuration not stated) [ETODOLAC]	0.7
